Data as given in ChEMBL document CHEMBL1275303, “Synthesis and antimicrobial activity of 2-substituted [4-(1,3,4-oxadiazol-2-yl methyl)] phthalazin-1(2H)-one derivatives” (2010).

What was measured:
Salmonella typhi [1] = experiment: Antimicrobial activity against Salmonella typhi at 50 ug/mL after 24 hrs by well plate method; format: functional, Salmonella enterica subsp. enterica serovar Typhi; details: Salmonella enterica, read-out: IZ
Summary of the method: (§1)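 Agar well diffusion in nutrient agar: about 1 cm³ of a 24 h broth culture placed in a sterile dish, molten agar at 45 °C poured over it and allowed to set. 6 mm holes cut with a sterile cork borer and filled with compound solution in DMSO. Incubated 24 h at 37 °C; inhibition zone diameter read in mm. Run in duplicate, standard deviation calculated.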

Aspergillus flavus [2] = experiment: Antimicrobial activity against Aspergillus flavus at 100 ug/mL after 72 hrs by well plate method; format: functional; details: read-out: IZ
Candida albicans [3] = experiment: Antimicrobial activity against Candida albicans at 50 ug/mL after 72 hrs by well plate method; format: functional; details: read-out: IZ
Summary of the method: (§2)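 Antifungal well-plate assay on Sabouraud dextrose agar using a 72 h old broth culture of the fungal strain. Wells were filled with compound dissolved in DMSO (100 or 50), and the zone of inhibition around each well was measured. […] served as reference.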

Aspergillus flavus [4] = experiment: Antimicrobial activity against Aspergillus flavus at 50 ug/mL after 72 hrs by well plate method; format: functional; details: read-out: IZ
Candida albicans [5] = experiment: Antimicrobial activity against Candida albicans at 100 ug/mL after 72 hrs by well plate method; format: functional; details: read-out: IZ; summary of the method: as §2
Staphylococcus aureus [6] = experiment: Antimicrobial activity against Staphylococcus aureus at 50 ug/mL after 24 hrs by well plate method; format: functional; details: read-out: IZ
Summary of the method: (§3)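 Agar well diffusion in nutrient agar. About 1 cm³ of a 24 h broth culture was placed in sterile dishes, and molten agar at 45 °C was poured over it and set. 6 mm wells were bored and filled with compound in DMSO (100 or 50). Plates were incubated 24 h at 37 °C, and the inhibition zone was read in mm. Duplicate runs, with standard deviation; amoxicillin as reference.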

Escherichia coli [7] = experiment: Antimicrobial activity against Escherichia coli at 100 ug/mL after 24 hrs by well plate method; format: functional; details: read-out: IZ; summary of the method: as §3
Nannizzia gypsea [8] = experiment: Antimicrobial activity against Microsporum gypseum at 100 ug/mL after 72 hrs by well plate method; format: functional; details: read-out: IZ; summary of the method: as §2
Bacillus subtilis [9] = experiment: Antimicrobial activity against Bacillus subtilis at 50 ug/mL after 24 hrs by well plate method; format: functional; details: read-out: IZ; summary of the method: as §3
Escherichia coli [10] = experiment: Antimicrobial activity against Escherichia coli at 50 ug/mL after 24 hrs by well plate method; format: functional; details: read-out: IZ; summary of the method: as §3
Nannizzia gypsea [11] = experiment: Antimicrobial activity against Microsporum gypseum at 50 ug/mL after 72 hrs by well plate method; format: functional; details: read-out: IZ; summary of the method: as §2
Staphylococcus aureus [12] = experiment: Antimicrobial activity against Staphylococcus aureus at 100 ug/mL after 24 hrs by well plate method; format: functional; details: read-out: IZ; summary of the method: as §3
[13] = system: Chrysosporium keratinophilum; experiment: Antimicrobial activity against Chrysosporium keratinophilum at 100 ug/mL after 72 hrs by well plate method; format: functional; details: read-out: IZ; summary of the method: as §2
[14] = system: Chrysosporium keratinophilum; experiment: Antimicrobial activity against Chrysosporium keratinophilum at 50 ug/mL after 72 hrs by well plate method; format: functional; details: read-out: IZ; summary of the method: as §2
Salmonella typhi [15] = experiment: Antimicrobial activity against Salmonella typhi at 100 ug/mL after 24 hrs by well plate method; format: functional, Salmonella enterica subsp. enterica serovar Typhi; details: Salmonella enterica, read-out: IZ; summary of the method: as §1
Bacillus subtilis [16] = experiment: Antimicrobial activity against Bacillus subtilis at 100 ug/mL after 24 hrs by well plate method; format: functional; details: read-out: IZ; summary of the method: as §3

| Compound | zone of inhibition at 50 µg/mL (Salmonella typhi [1]) | zone of inhibition at 100 µg/mL (Aspergillus flavus [2]) | zone of inhibition at 50 µg/mL (Candida albicans [3]) | zone of inhibition at 50 µg/mL (Aspergillus flavus [4]) | zone of inhibition at 100 µg/mL (Candida albicans [5]) | zone of inhibition at 50 µg/mL (Staphylococcus aureus [6]) | zone of inhibition at 100 µg/mL (Escherichia coli [7]) | zone of inhibition at 100 µg/mL (Nannizzia gypsea [8]) | zone of inhibition at 50 µg/mL (Bacillus subtilis [9]) | zone of inhibition at 50 µg/mL (Escherichia coli [10]) | zone of inhibition at 50 µg/mL (Nannizzia gypsea [11]) | zone of inhibition at 100 µg/mL (Staphylococcus aureus [12]) | zone of inhibition at 100 µg/mL [13] | zone of inhibition at 50 µg/mL [14] | zone of inhibition at 100 µg/mL (Salmonella typhi [15]) | zone of inhibition at 100 µg/mL (Bacillus subtilis [16]) |
| --- | --- | --- | --- | --- | --- | --- | --- | --- | --- | --- | --- | --- | --- | --- | --- | --- |
| Cc1nnc(Cc2nn(Cc3ccc(Cl)nc3)c(=O)c3ccccc23)o1 | 1 mm | 5 mm | 1 mm | 1 mm | 3.5 mm | 0 mm | 3.5 mm | 2 mm | 0 mm | 1.5 mm | 0 mm | 1.5 mm | 0 mm | 0 mm | 2.5 mm | 0 mm |
| O=c1c2ccccc2c(Cc2nnc(C(F)(F)F)o2)nn1Cc1ccc(Cl)nc1 | 4 mm | 2.5 mm | 1.5 mm | 0 mm | 4.5 mm | 3.5 mm | 8 mm | 5 mm | 0 mm | 6 mm | 3 mm | 6 mm | 4.5 mm | 1 mm | 7 mm | 2 mm |
| O=c1c2ccccc2c(Cc2nnc(C3CC3)o2)nn1Cc1ccc(Cl)nc1 | 3 mm | 5 mm | 5.5 mm | 2.5 mm | 8.5 mm | 1 mm | 11.5 mm | 7.5 mm | 4 mm | 7 mm | 4.5 mm | 4.5 mm | 2.5 mm | 0.5 mm | 6 mm | 6.5 mm |
| O=c1c2ccccc2c(Cc2nnc(-c3ccc(F)cc3)o2)nn1Cc1ccc(Cl)nc1 | 3 mm | 4 mm | 2.5 mm | 2 mm | 4.5 mm | 4 mm | 10 mm | 6.5 mm | 3 mm | 8 mm | 4 mm | 6 mm | 1.5 mm | 0 mm | 7.5 mm | 5 mm |
| O=c1c2ccccc2c(Cc2nnc(-c3ccc(Cl)cc3)o2)nn1Cc1ccc(Cl)nc1 | 4 mm | 5 mm | 3 mm | 2.5 mm | 5.5 mm | 1 mm | 8 mm | 4 mm | 3.5 mm | 5 mm | 1 mm | 4.5 mm | 3 mm | 1 mm | 7.5 mm | 7 mm |
| Cc1ccccc1-c1nnc(Cc2nn(Cc3ccc(Cl)nc3)c(=O)c3ccccc23)o1 | 1 mm | 4 mm | 0 mm | 1 mm | 3 mm | 4.5 mm | 7 mm | 3 mm | 0 mm | 4.5 mm | 1 mm | 6.5 mm | 1.5 mm | 0 mm | 3 mm | 2.5 mm |
| O=c1c2ccccc2c(Cc2nnc(-c3ccsc3)o2)nn1Cc1ccc(Cl)nc1 | 10 mm | 7.5 mm | 5.5 mm | 4 mm | 7.5 mm | 7 mm | 15.5 mm | 11 mm | 4 mm | 10 mm | 6.5 mm | 11.5 mm | 10.5 mm | 6.5 mm | 15.5 mm | 6 mm |
| O=c1c2ccccc2c(Cc2nnc(-c3ccc(Cl)nc3)o2)nn1Cc1ccc(Cl)nc1 | 2.5 mm | 6.5 mm | 8.5 mm | 3.5 mm | 11.5 mm | 7.5 mm | 12.5 mm | 7 mm | 5.5 mm | 7.5 mm | 4 mm | 10.5 mm | 6.5 mm | 4.5 mm | 6.5 mm | 8 mm |
| Cc1nnc(Cc2nn(Cc3cnc(Cl)s3)c(=O)c3ccccc23)o1 | 2.5 mm | 3 mm | 1 mm | 1 mm | 2.5 mm | 0 mm | 5.5 mm | 3.5 mm | 1 mm | 2.5 mm | 0 mm | 1 mm | 2.5 mm | 0 mm | 4.5 mm | 3 mm |
| O=c1c2ccccc2c(Cc2nnc(C(F)(F)F)o2)nn1Cc1cnc(Cl)s1 | 3 mm | 4.5 mm | 0.5 mm | 1.5 mm | 3.5 mm | 4 mm | 6.5 mm | 5.5 mm | 3 mm | 3 mm | 3 mm | 7 mm | 5.5 mm | 2 mm | 5.5 mm | 5 mm |
| CC1(C)S[C@@H]2[C@H](NC(=O)[C@H](N)c3ccc(O)cc3)C(=O)N2[C@H]1C(=O)O [AMOXICILLIN] | 12 mm | – | – | – | – | 12.5 mm | 18.5 mm | – | 10.5 mm | 15 mm | – | 16.5 mm | – | – | 20.5 mm | 14.5 mm |
| Cc1ncc([N+](=O)[O-])n1CCO [METRONIDAZOLE] | – | 17.5 mm | 15 mm | 13.5 mm | 19.5 mm | – | – | 17 mm | – | – | 14 mm | – | 14 mm | 11 mm | – | – |
